Reference: ChEMBL document CHEMBL4373710, “DNA Structural Alteration Leading to Antibacterial Properties of 6-Nitroquinoxaline Derivatives” (J Med Chem, 2019)
Converted amounts (≈) assume the structure as drawn. The source made the active and inactive calls. The calls are words filed in the database; no cut-off is given here.

Columns and labels:
Staphylococcus aureus [1] = experiment: Antibacterial activity against Staphylococcus aureus MTCC737 measured after 6 hrs by broth microdilution assay; type: functional; details: MTCC737, 6 h
Method in brief: (§1)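 Broth microdilution per CLSI; 5×10^5 cfu/mL bacteria in LB broth; compounds from DMSO stocks, final DMSO under 0.6%, with DMSO control. Plates incubated at the strain's recommended growth temperature and time; growth read as OD600.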

[2] = Antibacterial activity against Arthrobacter chlorophenolicus A6MTCC3706 by broth microdilution assay; type: functional; details: Pseudarthrobacter chlorophenolicus; method in brief: as §1
[3] = Binding affinity to pCDNA 3.1 (unknown origin) assessed as DNA unwinding effect at 2:1 to 4:1 compound to DNA ratio measured after 16 hrs by EtBr staining agarose gel shift assay
Method in brief: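 pcDNA3.1 plasmid was grown in E. coli DH5α and used at 40 µM in 50 mM NaP, pH 7, with 10 mM NaCl. Mixed with compound at set [compound]:[DNA bp] ratios and held 16 h at 37 °C. Run on 1% agarose at 50 V for about 3 h, then stained with EtBr (1 µg/mL) for 5 min.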

[4] = tested on: Poly(dG-dC)oligonucleotide; experiment: Binding affinity to poly(dG-dC) DNA (unknown origin) assessed as appearance of induced CD by circular dichroism method; type: nucleic-acid assay
Method in brief: (§2)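 Poly(dA-dT)·poly(dA-dT) or poly(dG-dC)·poly(dG-dC) held at 10 µM. Titrated with compound from 20 to 60 µM and followed by circular dichroism for change in the B-DNA band and appearance of induced CD.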

[5] = tested on: Poly(dA-dT)oligonucleotide; experiment: Binding affinity to poly(dA-dT) DNA (unknown origin) assessed as change in B-DNA structure up to 6:1 compound to DNA ratio by circular dichroism method; type: nucleic-acid assay; method in brief: as §2
DNA [6] = experiment: Binding affinity to Escherichia coli pBR322 DNA assessed as DNA unwinding at 0.5:1 to 1.5:1 compound to DNA ratio by atomic force microscopic analysis; type: nucleic-acid assay
Method in brief: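 Supercoiled pBR322 plasmid treated with compound at [compound]:[DNA bp] ratios of 0.5:1, 1:1, 1.5:1, 2:1 and 3:1. Imaged by atomic force microscopy, with DNA height measured and compared against untreated plasmid.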

DNA [7] = experiment: Inhibition of ethidium bromide binding to Staphylococcus aureus DNA at 37 degC by fluorescence assay; type: nucleic-acid assay
Method in brief: (§3)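 S. aureus genomic DNA (10 µM) with EtBr (5 µM) in 10 mM NaP pH 7, 10 mM NaCl and 1% DMSO, at 25 and 37 °C. Titrated with compound from 2.5 to 100 µM. Excitation 480 nm, emission scanned 520–700 nm, corrected for inner filter. Stern–Volmer analysis, triplicates. Variants: pH 6–8, or NaCl raised to 50 and 200 mM.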

Calf thymus DNA = experiment: Binding affinity to calf thymus DNA by isothermal titration calorimetric analysis; type: nucleic-acid assay; details: Bos taurus
DNA [8] = experiment: Inhibition of ethidium bromide binding to Staphylococcus aureus DNA in presence of 10 to 200 mM NaCl by fluorescence assay; type: nucleic-acid assay; method in brief: as §3
DNA [9] = experiment: Binding affinity to Staphylococcus aureus DNA assessed as transition of local to global DNA at 1:1 to 3:1 compound to DNA ratio by atomic force microscopic analysis; type: nucleic-acid assay
Method in brief: (§4)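 Isolated S. aureus genomic DNA (2.8 Mbp) treated with compound at increasing [compound]:[DNA bp] ratios, up to 3:1. Imaged by atomic force microscopy against untreated DNA.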

DNA [10] = experiment: Binding affinity to Staphylococcus aureus DNA assessed as formation of DNA superstructure at 1:1 to 3:1 compound to DNA ratio by atomic force microscopic analysis; type: nucleic-acid assay; method in brief: as §4
DNA [11] = experiment: Binding affinity to Staphylococcus aureus DNA assessed as relaxation of DNA strand at 1:1 compound to DNA ratio by atomic force microscopic analysis; type: nucleic-acid assay; method in brief: as §4
DNA [12] = experiment: Induction of DNA condensation in Staphylococcus aureus assessed as decrease in nucleoid area at 10 uM after 1 hr by DAPI staining-based confocal laser scanning fluorescence microscopic analysis relative to control; type: nucleic-acid assay; design: scale not given: the % may be the effect or the level left
Method in brief: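 S. aureus grown 6 h at 37 °C, washed into PBS and exposed to 10 µM compound or 0.5% DMSO for 1 h at 37 °C with shaking. Fixed in paraformaldehyde for 30 min at 4 °C, then DAPI-stained for 5 min. Nucleoid and cell areas measured from phase contrast/DAPI images; N/C ratio from 35 cells over three independent experiments, mean ± SD.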

Staphylococcus aureus [13] = experiment: Inhibition of DNA synthesis in Staphylococcus aureus at 3.5 uM measured after 1 hr by BrdU incorporation assay; type: functional, organism-based
Method in brief: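 Log-phase S. aureus (10^5–10^6 CFU/mL) exposed to 3.5 µM for 1 h at 37°C, then BrdU pulse for 30 min; fixed in paraformaldehyde, permeabilised (Triton X-100/lysostaphin), DNA denatured in 2N HCl, stained with FITC anti-BrdU antibody, confocal imaging.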

Staphylococcus aureus [14] = experiment: Inhibition of DNA synthesis in Staphylococcus aureus assessed as reduction in [3H]-thymidine incorporation at 3.5 to 5 uM measured after 30 mins by scintillation counting analysis; type: functional, organism-based
Method in brief: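 Log-phase S. aureus (10^5–10^6 CFU/mL) incubated with 3.5 or 5 µM, then pulsed 30 min with 3H-thymidine (1 µCi/well); cells harvested and counted by liquid scintillation. 5-fluorouracil (2 µM) as positive control.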

Staphylococcus aureus [15] = experiment: Induction of DNA breaks in Staphylococcus aureus at 3.5 uM by TUNEL staining based confocal laser scanning fluorescence microscopic analysis; type: functional, organism-based
Method in brief: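 S. aureus treated with 3.5 µM or 0.5% DMSO; pelleted, fixed in 16% paraformaldehyde 30 min at 4°C, permeabilised with 0.2% Triton X-100 plus lysostaphin 0.05 mg/mL; TdT tailing with fluorescent nucleotides 60 min at 37°C, stopped with 2X SSC; confocal imaging with fluorescein filter.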

HEK293 = experiment: Induction of DNA damage in HEK293 cells at 15 uM by TUNEL staining based confocal laser scanning fluorescence microscopic analysis; type: cell-based; details: human, hek293, 15 µM
Method in brief: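 TUNEL in HEK 293 cells treated with 15 µM or 0.5% DMSO control; TdT incorporation of fluorescent nucleotides at strand-break 3′-OH ends, confocal imaging at 60X.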

Staphylococcus aureus [16] = experiment: Induction of morphological changes in Staphylococcus aureus assessed as change in microbe length at 5 uM by atomic force microscopic analysis (reference value: 1.37 +/- 0.09 micrometer); type: functional
Staphylococcus aureus [17] = experiment: Induction of morphological changes in Staphylococcus aureus assessed as changed population at 3.5 uM measured after 2 hrs by flow cytometric analysis (reference value: 5.71%); type: functional
Staphylococcus aureus [18] = experiment: Induction of morphological changes in Staphylococcus aureus assessed as changed population at 5 uM measured after 2 hrs by flow cytometric analysis (reference value: 5.71%); type: functional
Staphylococcus aureus [19] = experiment: Induction of morphological changes in Staphylococcus aureus assessed as changed population at 7.5 uM measured after 2 hrs by flow cytometric analysis (reference value: 5.71%); type: functional
Staphylococcus aureus [20] = experiment: Disruption of cell membrane in Staphylococcus aureus assessed as accumulation of propidium iodide negative cells at 5 uM by flow cytometric analysis (reference value: 98.2%); type: functional
Escherichia coli = experiment: Disruption of membrane integrity in Escherichia coli assessed as increase in extracellular ALK level at 3.5 to 5 uM measured after 2 hrs by PLP substrate based assay

With `CN(C)CCCNc1nc2cc([N+](=O)[O-])ccc2nc1NCc1ccc(C(F)(F)F)cc1` the MIC (Staphylococcus aureus [1]) was 1.79 µg/mL (≈ 3.99 µM), the MIC [2] was 0.897 µg/mL (≈ 2 µM) and the Activity [3] was “Active”. For the same molecule, the Activity [4] was “Dose-dependent effect”, the Activity [5] was “inactive” and the Activity (DNA [6]) was “Active”. The inhibition (DNA [7]) was “Active”, the Ka (Calf thymus DNA) was 2.27 ×10⁴ /M and the inhibition (DNA [8]) was “Active”. For the same molecule, the Activity (DNA [9]) was “Active”, the Activity (DNA [10]) was “Active” and the Activity (DNA [11]) was “Active”. The Activity (DNA [12]) was 30%, the inhibition (Staphylococcus aureus [13]) was “Active” and the inhibition (Staphylococcus aureus [14]) was “Active”. For the same molecule, the Activity (Staphylococcus aureus [15]) was “Active”, the Activity (HEK293) was “Toxic” and the Activity (Staphylococcus aureus [16]) was 2.36 um. It also gave an Activity (Staphylococcus aureus [17]) of 10.2%, an Activity (Staphylococcus aureus [18]) of 14.6% and an Activity (Staphylococcus aureus [19]) of 16.4%. The Activity (Staphylococcus aureus [20]) was 79% and the Activity (Escherichia coli) was “Active”.
